TAAR1 antag: human TAAR1 antagonism; Q96RJ0; CHO RD-HGA16 TAAR1, Fluo-8 calcium fluorescence, antagonist; inhibition, % at 3 µM; hit rate 1.5% among 360,000;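 active means inhibition above a per-plate cutoff, the mean inhibition of test compounds on that plate plus 3 SD, cut at about 49% in these data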;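 further: 0% = DMSO plus EC80 beta-PEA response and 100% = DMSO alone without agonist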
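Test system – hTAAR1-expressing CHO RD-HGA16 cells, Gα16-coupled · Reagent – β-PEA at EC80 concentration, post-compound challenge · Compound dosing – 3 µM, single point · Timing – 140 s kinetic read after compound, 140 s after agonist · Detection – Fluo-8 intracellular calcium dye fluorescence, real-time kinetic reads · Control set – DMSO and EC80 PEA controls · Repeats – n of 1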
OX1R antag-1: human HCRTR1 antagonism. O43613. CHO/OX1R cells, Fluo-8 calcium fluorescence, orexin A. inhibition, % at 5 µM. hit rate 0.43% among 330,000. AID 434989;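 active means inhibition above its plate's threshold, mean inhibition of all tested compounds on the plate plus 3 SD, cut at about 37% in these data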;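 further: 0% = orexin A challenge wells and 100% = SB-334867-A antagonist wells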
Target sequence (O43613 whole entry, looked up): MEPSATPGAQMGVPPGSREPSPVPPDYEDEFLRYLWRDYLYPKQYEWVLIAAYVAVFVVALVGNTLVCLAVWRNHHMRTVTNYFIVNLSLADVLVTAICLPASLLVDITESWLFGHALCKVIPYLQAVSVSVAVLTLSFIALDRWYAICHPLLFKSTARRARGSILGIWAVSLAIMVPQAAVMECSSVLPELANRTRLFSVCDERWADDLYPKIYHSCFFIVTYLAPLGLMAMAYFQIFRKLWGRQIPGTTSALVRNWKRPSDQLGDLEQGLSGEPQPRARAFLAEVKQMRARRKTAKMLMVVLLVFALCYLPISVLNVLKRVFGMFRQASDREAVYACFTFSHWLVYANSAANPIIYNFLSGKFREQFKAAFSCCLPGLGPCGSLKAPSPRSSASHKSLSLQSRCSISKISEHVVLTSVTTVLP
GPR7 antag: human neuropeptides B/W receptor 1 antagonism; AID 1861; hit rate 1.1% among 290,000; GPR7-expressing cells, fluorescence antagonist assay; P48145; inhibition, % at 4.4 µM; in the data active means inhibition above about 16%, passing the limit was not always enough;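 further: cells stimulated with the agonist NPW; 0% = agonist with vehicle and 100% = vehicle without agonist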
Target sequence (P48145 whole entry, looked up): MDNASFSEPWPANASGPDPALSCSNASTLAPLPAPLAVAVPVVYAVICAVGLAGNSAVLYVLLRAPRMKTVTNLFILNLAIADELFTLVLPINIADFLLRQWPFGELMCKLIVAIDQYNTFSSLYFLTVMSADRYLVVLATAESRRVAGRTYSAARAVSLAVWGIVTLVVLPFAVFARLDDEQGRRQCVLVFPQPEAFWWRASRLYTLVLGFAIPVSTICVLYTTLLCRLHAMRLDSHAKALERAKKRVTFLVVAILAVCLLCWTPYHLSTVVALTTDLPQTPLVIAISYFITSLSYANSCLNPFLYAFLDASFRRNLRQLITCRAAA
TAAR1 ag: agonists of human TAAR1; Q96RJ0; CHO RD-HGA16 TAAR1, Fluo-8 calcium fluorescence; vehicle wells 0%, saturating PEA agonist 100%; activation, % at 3 µM; hit rate 0.99% among 360,000;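 active means activation above the mean activation of all test compounds in the run plus 3 SD, cut at about 38% in these data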
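Test system: RD-HGA16 (CHO) cells co-expressing Gα16 and hTAAR1 / Benchmarks: DMSO vehicle as 0%, PEA at EC100 as 100% / Repeats: no replicates (n 1) / Measure: % activation from peak over basal fluorescence ratio, DMSO-to-PEA scaled / Timing: 17-24 h plating, Fluo-8 75 min 37 °C, 30 min RT / Technique: kinetic Fluo-8 calcium fluorescence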
OX1R antag-2: OX1R (human) antagonism | hit rate 1.8% among 330,000 | OX1R-expressing cells, FRET antagonist read-out | O43613 | inhibition, % at 6.6 µM; in the data active means inhibition mostly above about 38%, no sharp cut-off; inactive means mostly below about 40%;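 further: 0% = agonist challenge alone and 100% = reference antagonist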
CHO parental Ca: counter-screen: ATP calcium response change in parental CHO cells. parental CHO-K1, ATP-induced calcium, Fluo-8 fluorescence. inhibition, % at 5.6 µM. hit rate 0.63% among 330,000. AID 463079;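 active means inhibition above that plate's mean sample inhibition plus 3 SD, cut at about 26% in these data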;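 further: 0% = ATP-challenged DMSO wells and 100% = DMSO wells without ATP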
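Test system: untransfected parental CHO cell line. Compound: one dose, 5.6 µM nominal. Detection: intracellular calcium via Fluo-8 no-wash fluorescent dye. Measure: % inhibition. Benchmarks: ATP-challenged DMSO wells low, unchallenged DMSO wells high.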
TAAR1 ag confirm: human TAAR1 agonism, confirmed; activation, % at 3 µM; AID 651783; CHO RD-HGA16 TAAR1, Fluo-8 calcium fluorescence; scaled: DMSO 0%, maximal phenethylamine 100%; hit rate 82% among 2,400; shares compounds with TAAR1 ag;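 active means activation above a cutoff set at the run's mean compound activation plus 3 SD, cut at about 39% in these data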
Ga16 ag counter: nonselective agonism, TAAR1 counter-screen. shares compounds with TAAR1 ag. CHO-Ga16 parental, Fluo-8 calcium fluorescence; normalized to maximal ATP response, DMSO zero. activation, % at 3 µM. hit rate 50% among 2,400. AID 651787;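 active means activation above the run cutoff, the mean activation over all tested wells plus 3 SD, cut at about 12% in these data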;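 further: 0% = DMSO wells and 100% = maximal ATP response on the peak over basal ratio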
TAAR1 desens: human TAAR1 agonist that also desensitizes the receptor; shares compounds with TAAR1 ag; CHO RD-HGA16 hTAAR1, Fluo-8 calcium, beta-PEA response inhibition; inhibition, % at 3 µM; hit rate 46% among 2,400; AID 651951;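 active means inhibition above the run cutoff, the mean inhibition of all test compounds plus 3 SD, cut at about 49% in these data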;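 further: beta-PEA stimulus applied at its EC80; loss of beta-PEA calcium signal after compound pretreatment read as receptor desensitization; 0% = DMSO with beta-PEA at EC80 and 100% = DMSO alone without agonist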
Ga16 antag count: nonselective Ga16 antagonism, counter-screen; CHO-Ga16 ATP-induced calcium, Fluo-8 fluorescence; hit rate 39% among 2,400; inhibition, % at 3 µM; shares compounds with TAAR1 ag;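 active means inhibition above the plate's mean compound inhibition plus 3 SD, computed per plate, cut at about 22% in these data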;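 further: 0% = EC80 ATP with DMSO and 100% = DMSO wells without ATP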
* marks the source's active call; other numbers are inactive results; · = not tested or not shown. Rows were chosen to be rich in hits. Some 4.6% of all compounds tested hit in one or more screens of this group.

SMILES	TAAR1 antag	OX1R antag-1	GPR7 antag	TAAR1 ag	OX1R antag-2	CHO parental Ca	TAAR1 ag confirm	Ga16 ag counter	TAAR1 desens	Ga16 antag count
O=C(Cn1ncn2c(cc3cc(F)ccc32)c1=O)N1CCC2(CC1)OCCO2	-17	-7	-17	3	17	-4	·	·	·	·
Cc1cc(C)cc(N2C(=O)NC(=O)/C(=C\C=C\c3ccco3)C2=O)c1	23	1	3	50*	10	-11	72*	47*	40	16
O=[N+]([O-])c1ccc(NCc2ccccc2)c2nonc12	107*	108*	34*	954*	45	94*	496*	650*	105*	103*
CN1CN(c2ccccc2)C2(CCN(CCCSc3ccccc3NC(=O)/C=C/c3ccccc3)CC2)C1=O	102*	·	·	122*	·	·	125*	97*	107*	97*
CCOC(=O)C(c1c(O)c2ccccc2oc1=O)c1c(O)c2ccccc2oc1=O	-14	·	·	0	·	·	·	·	·	·
COc1cccc(C(=O)NCCN2CCC3(CC2)C(=O)NCN3c2ccccc2)c1	5	·	·	10	·	·	·	·	·	·
Oc1ccccc1CN(CCc1ccccc1)Cc1ccccc1	32	-53	-11	49*	30	-36	75*	16*	89*	14
Cc1ccccc1N1C(=O)NC(=O)/C(=C\c2cc(Br)c(N3CCOCC3)o2)C1=O	18	3	1	34	30	0	·	·	·	·
O=C1C2CC=CCC2C(=O)N1SC(Cl)(Cl)Cl (stereo unspecified)	54*	·	·	57*	·	·	43*	26*	55*	49*
O=C(N=Nc1c(O)[nH]c(=O)[nH]c1=O)C1COc2ccccc2O1 (stereo unspecified)	10	-2	-1	-2	2	3	·	·	·	·
COc1ccc(CNCCc2ccc(Cl)cc2)c(OC)c1OC	-25	-18	12	65*	11	-18	76*	25*	39	9
O=c1[nH]c(=S)[nH]c(O)c1N=Nc1cc2c(cc1[N+](=O)[O-])OCO2	-13	-6	-9	12	48	1	·	·	·	·
COCCN1Cc2cc(=O)n3c([nH]c4ccccc43)c2C1=N	-4	-28	-9	1	16	-11	·	·	·	·
O=c1cc(C(F)(F)F)c2cc3c4c(c2o1)CCCN4CCC3	95*	92*	12	195*	29	73*	89*	112*	70*	75*
CN1C(=O)C(=Cc2ccc(N3CCCCCC3)o2)C(=O)N(C)C1=S	-7	7	-3	16	7	5	·	·	·	·
O=C(NCCN1CCC2(CC1)C(=O)NCN2c1ccccc1)c1ccc(F)c(F)c1	103*	·	·	110*	·	·	102*	67*	104*	87*
CCCCn1nnnc1C(c1cccs1)N1CCC2(CC1)C(=O)NCN2c1ccccc1 (stereo unspecified)	24	·	·	1	·	·	·	·	·	·
CCCCC(CC)CNCC(O)c1ccccc1 (stereo unspecified)	5	-26	-2	53*	1	-16	64*	5	28	4
COC(=O)C1=C(c2ccccc2OCc2ccccc2)C[C@@H]2CC[C@H]1N2C(=O)NCc1ccc(C(F)(F)F)cc1	33	-4	·	2	10	-34	·	·	·	·
CN1C(=O)C(=CN2CCN(C(=O)c3ccco3)CC2)C(=O)N(C)C1=S	-9	-1	-9	53*	6	8	75*	6	21	-1
O=C(CCc1ccccc1)N1Cc2cc(N3CCOCC3)ccc2-n2nncc2C1	-19	·	·	1	·	·	·	·	·	·
Cc1cc(N2CCNC[C@H]2C)ccc1N1CCN[C@H](C)C1	-25	·	·	1	·	·	·	·	·	·
CC(=O)N1N=C(c2c(O)n(C)c(=O)n(C)c2=O)CC1c1ccccc1 (stereo unspecified)	-14	1	-13	0	2	15	·	·	·	·
CCN(CC)S(=O)(=O)c1ccc(C(=O)NC2CN3CCC2CC3)cc1 (stereo unspecified)	-20	-7	-15	8	-5	8	·	·	·	·
CCc1ccc(N2C(=O)NC(=O)/C(=C\C=C\c3ccco3)C2=O)cc1	42	-8	-4	73*	18	-3	67*	26*	69*	19
SMILES	TAAR1 antag	OX1R antag-1	GPR7 antag	TAAR1 ag	OX1R antag-2	CHO parental Ca	TAAR1 ag confirm	Ga16 ag counter	TAAR1 desens	Ga16 antag count
Clc1ccc(C(Cn2ccnc2)OCc2csc3c(Cl)cccc23)c(Cl)c1 (stereo unspecified)	32	-3	·	8	25	-4	·	·	·	·
Cc1ccc2cc(CNCCc3ccccc3C)c(=O)[nH]c2c1	81*	-30	-9	76*	9	-13	83*	4	92*	3
C=CCNC(=S)N1Cc2cc(Br)ccc2-n2nncc2C1	-8	·	·	2	·	·	·	·	·	·
Cc1cc(N2CCNC[C@H]2C)ccc1N1CC[C@@H](O)C1	-16	·	·	3	·	·	·	·	·	·
OC1CN2CCC(O)C2C(O)C1O (stereo unspecified)	-9	·	·	1	·	·	·	·	·	·
CN1/C(=C\C=C2C(=O)NC(=S)NC2=O)C(C)(C)c2ccccc21	95*	·	4	308*	·	·	191*	208*	90*	92*
O=C(NCCN1CCC2(CC1)C(=O)NCN2c1ccccc1)c1cccc(F)c1	74*	·	·	60*	·	·	39*	21*	54*	31*
CCN1C[C@]2(C)CC[C@H](OC)[C@]34C2[C@H](OC(C)=O)[C@@]2(OCO[C@@]25C[C@H](OC)[C@H]2C[C@]3(O)C5[C@H]2OC)[C@@H]14	-18	-6	-15	0	11	-3	·	·	·	·
Cc1nc2ccccc2c(=O)n1-c1ccncc1	-30	6	11	2	8	18	·	·	·	·
Clc1ccc(CCNCc2ccncc2)c(Cl)c1	52*	-15	13	74*	-5	-12	89*	5	71*	1
COC(=O)C1=CCCN(C)C1	11	-6	0	54*	9	-11	88*	1	57*	4
CCC(C)n1c(O)c(C=NCCc2ccccc2)c(=O)[nH]c1=S (stereo unspecified)	5	-50	-20	69*	9	-21	60*	1	14	8
CCOC(=O)c1c(-n2c(C)cc(C=C3C(=O)NC(=O)NC3=O)c2C)sc2c1CCCC2	35	-16	-8	47*	15	-19	53*	28*	44	38*
